ChEMBL document CHEMBL1250451, “Mechanistic insights into a Ca2+-dependent family of alpha-mannosidases in a human gut symbiont” (Nat Chem Biol, 2010)

Experiments:
Type in all cases: protein assay
[1] = target: T1, Alpha-1,2-mannosidase (BT_2199) (Bacteroides thetaiotaomicron, UniProt Q8A5N9); assay: Inhibition of Bacteroides thetaiotaomicron GH92 alpha-mannosidase 2199 assessed as reduction of mannose release using 4NP-mannopyranoside substrate
T1 sequence (Q8A5N9 whole entry): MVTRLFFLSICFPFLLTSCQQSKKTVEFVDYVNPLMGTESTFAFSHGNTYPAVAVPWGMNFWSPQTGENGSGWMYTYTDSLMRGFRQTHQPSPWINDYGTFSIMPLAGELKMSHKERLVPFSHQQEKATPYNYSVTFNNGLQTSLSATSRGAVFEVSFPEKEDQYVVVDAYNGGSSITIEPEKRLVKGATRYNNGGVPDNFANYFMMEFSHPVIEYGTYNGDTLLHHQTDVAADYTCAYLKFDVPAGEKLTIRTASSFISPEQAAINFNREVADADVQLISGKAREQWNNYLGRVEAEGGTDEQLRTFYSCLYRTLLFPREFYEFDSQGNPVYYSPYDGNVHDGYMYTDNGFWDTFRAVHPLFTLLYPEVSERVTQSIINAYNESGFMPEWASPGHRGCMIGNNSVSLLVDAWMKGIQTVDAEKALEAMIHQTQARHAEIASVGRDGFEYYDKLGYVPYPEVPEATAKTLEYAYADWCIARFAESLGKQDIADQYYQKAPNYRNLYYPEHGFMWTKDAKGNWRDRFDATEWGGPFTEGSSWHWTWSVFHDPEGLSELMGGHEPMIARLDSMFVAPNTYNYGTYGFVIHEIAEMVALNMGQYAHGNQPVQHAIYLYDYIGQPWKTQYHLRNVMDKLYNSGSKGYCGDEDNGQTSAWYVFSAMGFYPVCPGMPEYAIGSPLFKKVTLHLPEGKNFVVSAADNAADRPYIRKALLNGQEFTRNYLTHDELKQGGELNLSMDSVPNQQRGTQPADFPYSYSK
Method in brief: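 Recombinant enzymes expressed in E. coli. Bt3990 was purified by IMAC, anion exchange and size exclusion; Bt2199 by IMAC only. Ki was measured with at least five inhibitor concentrations at a substrate concentration ≪ Km for each enzyme. Ki was taken as the x-axis intercept of a plot of […] against inhibitor concentration.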

[2] = substrate: O=[N+]([O-])c1ccc(O[C@H]2O[C@H](CO)[C@@H](O)[C@H](O)[C@@H]2O)cc1; assay: Ratio of Kcat to Km for Bacteroides thetaiotaomicron GH92 alpha-mannosidase GH92 alpha-mannosidase 1769 assessed as mannose release after 16 hrs by HPLC
[3] = substrate: O=[N+]([O-])c1ccc(O[C@H]2O[C@H](CO)[C@@H](O)[C@H](O)[C@@H]2O)cc1; assay: Activity of Bacteroides thetaiotaomicron GH92 alpha-mannosidase GH92 alpha-mannosidase 1769 assessed as mannose release after 16 hrs by HPLC
[4] = substrate: O=[N+]([O-])c1ccc(O[C@H]2O[C@H](CO)[C@@H](O)[C@H](O)[C@@H]2O)cc1; assay: Ratio of Kcat to Km for Bacteroides thetaiotaomicron GH92 alpha-mannosidase GH92 alpha-mannosidase 2111 assessed as mannose release after 16 hrs by HPLC
[5] = substrate: O=[N+]([O-])c1ccc(O[C@H]2O[C@H](CO)[C@@H](O)[C@H](O)[C@@H]2O)cc1; assay: Activity of Bacteroides thetaiotaomicron GH92 alpha-mannosidase GH92 alpha-mannosidase 2111 assessed as mannose release after 16 hrs by HPLC

O=C1N[C@@H]2[C@@H](O)[C@@H](O)[C@H](O)[C@@H](CO)N2C1=O [KIFUNENSINE]
Ki [1]: 230 µM

B1: Alpha-1,2-mannosidase (BT_1769) (Bacteroides thetaiotaomicron), Q8A6V7 (protein)
chain: MKLTHILASAAIISTLSACNGSLQTADRTPVDYVNPYIGNISHLLVPTFPTIQLPNSMLRVYPERADYTSELLKGLPLIVTNHRERSAFNFSPYQGEKLRPVITYNYDNEHITPYSFDVELDDNRMKAEYALSHQSAIYRITYEADKPAYLIVNSRNGSIHANENFISGRQQLNDNTNVYVYIEAQEKPISAGILENGTIETSKDNAEGANACAAWRFADGTTTVNLRYGISFISEEQAEKNLHRELKDYNIKALAEAGRQIWNETLGRIQVEGGTEDDKTVFYSSFYRTFERPICMSEGGRYFSAFDGKVHEDNGTPFYTDDWIWDTYRAAHPLRTLIDQQKEEDIIASYLRMAEQMGNMWMPTFPEVTGDTRRMNSNHAVATVADALAKGLKVDTAKAYEACRKGIEEKTLAPWSGAPAGWLDNFYRENGYIPALRVDEPENDPNVHPFEKRQPVAVTLGTSYDQWCLSRIAQALNKKEEAEYYLKCSYNYRNLYNKETAFFHPKDKEGQWIEPFDYRFPGGMGAREYYGENNGWVYRWDVPHNVADLISLMGGNEQFIANLDRTFTEPLGRSKYAFYAKLPDHTGNVGQFSMANEPSLHVPYLYNYAGQPWKTQKRIRQMLKTWFRNDLMGIPGDEDGGGMTSFVVFSSLGFYPVTPGLPAYTIGSPLFTDAKIRLSNGAVFEIEAKNASTDNKYIQSATLNGKEWNKSWFSHDDLMSGGKLVLVMGNKPNKTWASGAEDVPPSLEIK
kcat/Km [2]: Not Active | Km [3]: Not Active | kcat [3]: Not Active

B2: Alpha-1,2-mannosidase (BT_2111) (Bacteroides thetaiotaomicron), Q8A5X5 (protein)
chain: MKRIPLSLFTFLFLLSGLCAAPTKTVWQIGEKNHSASELALSPDKYKEFLANDFGWEDRFYIIGLSSPQKDFPYVLPGPADHWGGTSYTAGIRTHVLNILFGMKEVPETDSWKLIIDLLDTHHELPALFKITINGKSWKYALPKGSGKSIDGDYSQIKPHTIEIPLNSGVIRKGSNSIALTSLEGSWILFDDIRLMGPDNAELNEVNKSVYLRDVKAADFQTTSPVAQPLLVDIEHLSGHPLLEVKVDGKKILEQRLEKGRYILEAPMPVVKSPKTSHYIISADGAILDKGMIRRAPHNTITLADYIDTRMGTAHSRWMIAPGTWMPFSMVKLSPDNQDSGWQSGYDPSFESIGTFSHIHEWTMAGLGIMPANGPLKTEIGSQSSLVKDANSYRSAIDKTSEETKVGYYKVDLTDYQIKAELTATSRCGFQRYTYPQDKDARVMIDLKIPSEYDYQIVEGSVKQTGARRIEGFSKQLSKNVWSADADQNYTIYFVIEFNKDIKKFGGWHDHTLWETDTMTAHYPQRFGCYAEFDTTDHPEVMVRSGISYVDMAGASNNLSNEITEPFGWNFEAVHKHQSDSWNNILNRVRIYSNDYREKVRFYTNLYRAFCRNTFSDADRRWVDAAGNIQKLDDPDAVALGCDAFWNTFWNLNQVWNLIAPEWSSRWVKSQLAMYDANGWLAKGPSGMKYIPVMVGEHEIPLLVSTYQMGIRNYDAEKMFRAIVKMQTTPAQRVANGFAGNRDLETYLQHQYVPADKGRFSNTLEYSYDDWTVSQLAKALGKEEYYRTFSNRGNWWKNAINPATGYAQMRYSNGEWEKNFDPFKSGANHHYVEGNAWQLTFFVPQNVPALTEIIGKELFIDRLSWGFKASEPWRYNAPGDQYWDFPVVQGNQQSMHFAFLFNWAGQPWQTQRWSRSIIDRYYGFDTSNAYLGDEDQGQMSAWFVMAALGLFQTDGGCNAEPVYELGSPLFEKIKIDLGKHFGRGKQFIIKASNTSRENKYIQSAKLNGKKLNSFKFPAKELLKGGTLELEMGDRPNKNWGIK
kcat/Km [4]: Not Active | Km [5]: Not Active | kcat [5]: Not Active
